Reference: ChEMBL document CHEMBL3046604, “Synthesis and fungistatic activity of new groups of 2,4-dihydroxythiobenzoyl derivatives against phytopathogenic fungi” (J Agric Food Chem, 2003)
Activity calls are given as the source filed them. The calls are words filed in the database; no cut-off is given here.

Assays:
Phytophthora cactorum [1] = assay: Fungistatic activity against Phytophthora cactorum assessed as mycelial growth inhibition at 20 ug/ml after 4 to 8 days relative to control; type: functional; settings: for inhibition of growth at 20 µg/mL: read-out: GI
How it was run: (§1)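 Compound solutions or suspensions were diluted into PDA agar to final 200 or 20 µg/mL and poured into Petri dishes. Once the agar set, mycelium-covered agar disks of the fungus were placed at three sites on the surface. Linear colony growth was measured after 4-8 days, depending on the culture. Inhibition J = [(C − T)/C] × 100 versus untreated control, reported on a four-degree scale.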

Phytophthora cactorum [2] = assay: Fungistatic activity against Phytophthora cactorum assessed as mycelial growth inhibition at 200 ug/ml after 4 to 8 days relative to control; type: functional; settings: for inhibition of growth at 200 µg/mL: read-out: GI; how it was run: as §1
Fusarium culmorum [3] = assay: Fungistatic activity against Fusarium culmorum assessed as mycelial growth inhibition at 20 ug/ml after 4 to 8 days relative to control; type: functional; settings: for inhibition of growth at 20 µg/mL: read-out: GI; how it was run: as §1
Fusarium culmorum [4] = assay: Fungistatic activity against Fusarium culmorum assessed as mycelial growth inhibition at 200 ug/ml after 4 to 8 days relative to control; type: functional; settings: for inhibition of growth at 200 µg/mL: read-out: GI; how it was run: as §1
Rhizoctonia solani [5] = assay: Fungistatic activity against Rhizoctonia solani assessed as mycelial growth inhibition at 20 ug/ml after 4 to 8 days relative to control; type: functional; settings: for inhibition of growth at 20 µg/mL: read-out: GI; how it was run: as §1
Rhizoctonia solani [6] = assay: Fungistatic activity against Rhizoctonia solani assessed as mycelial growth inhibition at 200 ug/ml after 4 to 8 days relative to control; type: functional; settings: for inhibition of growth at 200 µg/mL: read-out: GI; how it was run: as §1
Botrytis cinerea [7] = assay: Fungistatic activity against Botryotinia fuckeliana assessed as mycelial growth inhibition at 20 ug/ml after 4 to 8 days relative to control; type: functional; settings: read-out: GI; how it was run: as §1
Alternaria alternata [8] = assay: Fungistatic activity against Alternaria alternata assessed as mycelial growth inhibition at 20 ug/ml after 4 to 8 days relative to control; type: functional; settings: read-out: GI; how it was run: as §1
Botrytis cinerea [9] = assay: Fungistatic activity against Botryotinia fuckeliana assessed as mycelial growth inhibition at 200 ug/ml after 4 to 8 days relative to control; type: functional; settings: read-out: GI; how it was run: as §1
Alternaria alternata [10] = assay: Fungistatic activity against Alternaria alternata assessed as mycelial growth inhibition at 200 ug/ml after 4 to 8 days relative to control; type: functional; settings: read-out: GI; how it was run: as §1
Blumeria graminis [11] = assay: Fungistatic activity against Blumeria graminis infested wheat seedling assessed as inhibition of fungal infection at 500 ug/ml applied as spray after 7 to 14 days under green house conditions relative to control; type: functional
How it was run: (§2)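 Greenhouse test on healthy wheat seedlings with Erysiphe graminis. At the well-developed first-leaf stage, plants were sprayed with compound solution at 1000 or 500 µg/mL, 10 mL of solution per treatment, with three repeats in 9 cm paraffin cups.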

Blumeria graminis [12] = assay: Fungistatic activity against Blumeria graminis infested wheat seedling assessed as inhibition of fungal infection at 1000 ug/ml applied as spray after 7 to 14 days under green house conditions relative to control; type: functional; how it was run: as §2
[13] = Lipophilicity, log K of the compound in methanol-water mixture by HPLC; type: physicochemical
How it was run: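 Reversed-phase HPLC on a Hypersil BDS C18 column (5 µm, 150 × 4.6 mm) with UV detection at 320 nm. Samples were dissolved in methanol. Mobile phase was methanol at varying volume fractions in 10 mM acetate buffer pH 4, run at 1 mL/min and room temperature. Dead time was taken from injection of acetone dissolved in water.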

Row | Structure (SMILES) | log K [13] | growth inhibition (GI) (Phytophthora cactorum [1]) | growth inhibition (GI) (Phytophthora cactorum [2]) | growth inhibition (GI) (Fusarium culmorum [3]) | growth inhibition (GI) (Fusarium culmorum [4]) | growth inhibition (GI) (Rhizoctonia solani [5]) | growth inhibition (GI) (Rhizoctonia solani [6]) | inhibition of growth at 20 µg/mL (Botrytis cinerea [7]) [%] | inhibition of growth at 20 µg/mL (Alternaria alternata [8]) [%] | inhibition of growth at 200 µg/mL (Botrytis cinerea [9]) [%] | inhibition of growth at 200 µg/mL (Alternaria alternata [10]) [%] | inhibition at 500 µg/mL (Blumeria graminis [11]) [%] | inhibition at 1000 µg/mL (Blumeria graminis [12]) [%] | inhibition of growth at 20 µg/mL (Phytophthora cactorum [1]) [%] | inhibition of growth at 200 µg/mL (Phytophthora cactorum [2]) [%] | inhibition of growth at 20 µg/mL (Fusarium culmorum [3]) [%] | inhibition of growth at 200 µg/mL (Fusarium culmorum [4]) [%] | inhibition of growth at 20 µg/mL (Rhizoctonia solani [5]) [%] | inhibition of growth at 200 µg/mL (Rhizoctonia solani [6]) [%]
1 | CC12CC1(C)C(=O)N(c1cc(Cl)cc(Cl)c1)C2=O (stereo unspecified) [PROCYMIDONE] |  | inactive | inactive | inactive | inactive | inactive | inactive | 81 | 81 | 81 | 81 |  |  |  |  |  |  |  | 
2 | Oc1ccc(C(=S)NNC(=S)Nc2cccc(Cl)c2)c(O)c1 | 0.229 |  |  |  |  |  |  | 0 | 0 | 0 | 0 | 0 | 0 | 0 | 61 | 0 | 0 | 0 | 0
3 | COc1ccc(COC(=O)NNC(=S)c2ccc(O)cc2O)cc1 | 0.103 |  |  |  |  |  |  |  |  |  |  |  |  |  |  |  |  |  | 
4 | CCOC(=O)Cc1csc(NC(=S)c2ccc(O)cc2O)n1 | 0.048 |  |  |  |  |  |  | 0 | 0 | 0 | 21 | 0 | 21 | 0 | 41 | 0 | 0 | 0 | 0
5 | Oc1ccc(C(=S)n2nnc3cc(Cl)ccc32)c(O)c1 | 0.936 |  |  |  |  |  |  | 21 | 0 | 81 | 81 | 0 | 21 | 21 | 81 | 0 | 81 | 21 | 81

Further lines, with some results ahead:

Row | log K [13] | Structure (SMILES) | growth inhibition (GI) (Phytophthora cactorum [1]) | growth inhibition (GI) (Phytophthora cactorum [2]) | growth inhibition (GI) (Fusarium culmorum [3]) | growth inhibition (GI) (Fusarium culmorum [4]) | growth inhibition (GI) (Rhizoctonia solani [5]) | growth inhibition (GI) (Rhizoctonia solani [6]) | inhibition of growth at 20 µg/mL (Botrytis cinerea [7]) [%] | inhibition of growth at 20 µg/mL (Alternaria alternata [8]) [%] | inhibition of growth at 200 µg/mL (Botrytis cinerea [9]) [%] | inhibition of growth at 200 µg/mL (Alternaria alternata [10]) [%] | inhibition at 500 µg/mL (Blumeria graminis [11]) [%] | inhibition at 1000 µg/mL (Blumeria graminis [12]) [%] | inhibition of growth at 20 µg/mL (Phytophthora cactorum [1]) [%] | inhibition of growth at 200 µg/mL (Phytophthora cactorum [2]) [%] | inhibition of growth at 20 µg/mL (Fusarium culmorum [3]) [%] | inhibition of growth at 200 µg/mL (Fusarium culmorum [4]) [%] | inhibition of growth at 20 µg/mL (Rhizoctonia solani [5]) [%] | inhibition of growth at 200 µg/mL (Rhizoctonia solani [6]) [%]
6 | 1.305 | Oc1ccc(C(=S)Nc2ccc(Oc3ccccc3)cc2)c(O)c1 |  |  |  |  |  |  | 0 | 0 | 0 | 41 | 0 | 0 | 0 | 21 | 0 | 0 | 0 | 21
7 | 0.488 | O=C(OC/C=C/c1ccccc1)c1ccccc1NC(=S)c1ccc(O)cc1O |  |  |  |  |  |  | 21 | 41 | 61 | 61 | 21 | 21 | 41 | 81 | 41 | 81 | 21 | 81
8 | 0.118 | Oc1ccc(C(=S)Nc2ccccc2-c2ccccc2)c(O)c1 |  |  |  |  |  |  | 0 | 0 | 61 | 61 | 0 | 21 | 41 | 81 | 0 | 61 | 0 | 61
9 | 0.373 | N#CCc1nn(-c2ccccc2)c(NC(=S)c2ccc(O)cc2O)c1C#N |  |  |  |  |  |  | 0 | 0 | 21 | 41 | 0 | 21 | 0 | 61 | 0 | 0 | 0 | 21
10 | 0.405 | O=C(O)c1cc2cc(OCc3ccccc3)ccc2n1C(=S)c1ccc(O)cc1O |  |  |  |  |  |  | 0 | 0 | 0 | 21 | 0 | 21 | 0 | 41 | 0 | 21 | 0 | 0
11 | 0.643 | Oc1ccc(C(=S)NC2=NN(c3ccccc3)CC2)c(O)c1 |  |  |  |  |  |  |  |  |  |  |  |  |  |  |  |  |  | 
